Published values gathered from unrelated publications.
Compare with care: the assays were run in different laboratories.
Cnr1: Cannabinoid receptor 1 (Cnr1, Rattus norvegicus, UniProt P20272)
CP: CP (Tobacco mosaic virus, UniProt P69687)
Antigen peptide transporter 1/Antigen peptide transporter 2: Antigen peptide transporter 1/Antigen peptide transporter 2 (Homo sapiens, UniProt Q03518+Q03519)

Compound	target	assay	setting	quantity	result
COc1c(-c2ccccc2)oc2c(ccc3occc32)c1=O	Cyclin-dependent kinase 7, with cyclin H (CDK7, Homo sapiens, UniProt P50613)	enzyme activity, inhibitor, ADP detection	–	IC50	> 100000 nM
CCCCCn1c2ccccc2c2cc(C(=O)NCC3CCN(CC(=O)NC(C)(C)C)CC3)ccc21	Cnr1	ligand displacement, radioligand	–	Ki	> 5000 nM
COc1ccc2cccc(C(CO)CNC(=O)CF)c2c1 (stereo not shown)	Melatonin receptor type 1B (MTNR1B, Homo sapiens, UniProt P49286)	β-arrestin recruitment, agonist	–	EC50	2.69 nM
C/C(N)=N\C(=N/S(=O)(=O)c1ccc(C(F)(F)F)cc1)N1C[C@H](c2ccccc2)C(c2ccc(Cl)cc2)=N1	Cnr1	ligand displacement, radioligand	cell membranes	Ki	8 nM
NC(=O)c1ncn([C@@H]2O[C@H](CO)[C@@H](O)[C@H]2O)n1	CP	binding, MST	–	Kd	120000 nM
C[C@H](NC(=O)[C@H](CCC(=O)O)NC(=O)[C@@H](NC(=O)[C@H](CO)NC(=O)[C@H](CCCCN)NC(=O)[C@H](CCC(N)=O)NC(=O)[C@H](Cc1ccc(O)cc1)NC(=O)[C@H](CCCNC(=N)N)NC(=O)[C@@H](N)CCCNC(=N)N)[C@@H](C)O)C(=O)O	Antigen peptide transporter 1/Antigen peptide transporter 2	ligand displacement	–	IC50	700 nM
CCCCCn1c2ccccc2c2cc(CN3CCCCC3)ccc21	Cnr1	ligand displacement, radioligand	cell membranes	Ki	~100 nM
C[C@H](N)C(=O)N[C@@H](CCCNC(=N)N)C(=O)N[C@@H](C)C(=O)N[C@@H](C)C(=O)N[C@@H](C)C(=O)N[C@@H](C)C(=O)N[C@@H](C)C(=O)N[C@@H](C)C(=O)N[C@@H](CCCCN)C(=O)O	Antigen peptide transporter 1/Antigen peptide transporter 2	ligand displacement	–	IC50	7000 nM
O=C(/C=C/c1cccc(S(=O)(=O)Nc2ccccc2)c1)NO	Protein deacetylase HDAC6 (HDAC6, Homo sapiens, UniProt Q9UBN7)	cell-free assay	–	Kd	520 nM
CC(C)C[C@H](NC(=O)[C@H](CCC(=O)O)NC(=O)[C@@H](NC(=O)[C@H](CO)NC(=O)[C@H](CCCCN)NC(=O)[C@H](CCC(N)=O)NC(=O)[C@H](Cc1ccc(O)cc1)NC(=O)[C@H](CCCNC(=N)N)NC(=O)[C@H](CCCNC(=N)N)NC(=O)[C@H](C)N)[C@@H](C)O)C(=O)N[C@@H](C)C(=O)O	Antigen peptide transporter 1/Antigen peptide transporter 2	ligand displacement	–	IC50	2600 nM
CC[C@H](C)[C@H](NC(=O)[C@H](CC(C)C)NC(=O)[C@@H](N)CO)C(=O)NCC(=O)N[C@@H](CCCCN)C(=O)N[C@H](C(N)=O)C(C)C	Proteinase-activated receptor 2 (F2RL1, Homo sapiens, UniProt P55085)	calcium signal, agonist	–	EC50	28200 nM
CC[C@H](C)[C@H](NC(=O)[C@H](CCCNC(=N)N)NC(=O)[C@H](C)N)C(=O)N[C@@H](CC(=O)O)C(=O)N[C@@H](CCCCN)C(=O)N1CCC[C@H]1C(=O)N[C@H](C(=O)N[C@@H](CC(C)C)C(=O)N[C@@H](C)C(=O)O)[C@@H](C)CC	Antigen peptide transporter 1/Antigen peptide transporter 2	ligand displacement	–	IC50	500 nM
CNCC(=O)N[C@@H](CO)C(=O)N[C@H]1[C@H](O)[C@@H](O)[C@H](n2ccc(N)nc2=O)O[C@@H]1C(N)=O	CP	binding, MST	–	Kd	9200 nM
